{"data": "Measured values gathered from unrelated publications", "target": "Mitogen-activated protein kinase kinase kinase 5 (MAP3K5, Homo sapiens, UniProt Q99683)", "Sequence (Q99683 1-1374, as in one of the studies)": "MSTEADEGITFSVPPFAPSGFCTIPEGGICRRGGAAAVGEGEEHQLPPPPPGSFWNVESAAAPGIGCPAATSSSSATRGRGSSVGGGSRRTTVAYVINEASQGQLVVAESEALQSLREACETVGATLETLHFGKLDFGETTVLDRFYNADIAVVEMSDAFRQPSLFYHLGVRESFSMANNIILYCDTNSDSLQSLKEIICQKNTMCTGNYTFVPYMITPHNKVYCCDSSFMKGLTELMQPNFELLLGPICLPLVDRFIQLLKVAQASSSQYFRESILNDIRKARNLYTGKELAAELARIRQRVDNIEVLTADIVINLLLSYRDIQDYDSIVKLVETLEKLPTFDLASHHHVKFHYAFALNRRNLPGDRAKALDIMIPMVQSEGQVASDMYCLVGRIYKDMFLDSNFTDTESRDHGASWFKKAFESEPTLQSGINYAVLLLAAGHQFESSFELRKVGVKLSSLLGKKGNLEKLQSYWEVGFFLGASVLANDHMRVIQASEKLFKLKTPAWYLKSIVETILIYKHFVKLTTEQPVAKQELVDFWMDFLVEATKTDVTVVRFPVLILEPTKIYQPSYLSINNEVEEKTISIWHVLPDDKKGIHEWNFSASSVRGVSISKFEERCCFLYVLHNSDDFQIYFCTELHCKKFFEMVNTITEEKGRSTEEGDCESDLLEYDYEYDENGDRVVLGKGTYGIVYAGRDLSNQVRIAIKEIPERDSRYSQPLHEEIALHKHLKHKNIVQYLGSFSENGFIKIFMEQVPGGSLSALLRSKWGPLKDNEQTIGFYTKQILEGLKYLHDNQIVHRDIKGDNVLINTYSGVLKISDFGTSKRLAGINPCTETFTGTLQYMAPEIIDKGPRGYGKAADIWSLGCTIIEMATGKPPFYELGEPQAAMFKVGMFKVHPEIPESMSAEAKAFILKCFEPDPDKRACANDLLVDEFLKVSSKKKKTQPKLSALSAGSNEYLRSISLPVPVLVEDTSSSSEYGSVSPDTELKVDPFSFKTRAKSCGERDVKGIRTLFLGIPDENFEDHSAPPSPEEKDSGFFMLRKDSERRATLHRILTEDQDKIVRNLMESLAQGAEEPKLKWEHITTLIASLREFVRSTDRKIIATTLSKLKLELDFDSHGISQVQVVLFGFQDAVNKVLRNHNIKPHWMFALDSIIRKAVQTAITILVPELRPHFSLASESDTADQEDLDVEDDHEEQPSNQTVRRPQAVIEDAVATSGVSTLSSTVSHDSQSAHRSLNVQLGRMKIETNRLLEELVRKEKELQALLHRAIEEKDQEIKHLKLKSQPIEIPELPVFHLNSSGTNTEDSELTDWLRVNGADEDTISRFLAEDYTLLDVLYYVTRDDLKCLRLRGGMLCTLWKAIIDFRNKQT", "note": "Protocols differ between the studies behind these lines."}
{"Compound": "Cn1cc(-c2cccc(N3CCc4c(sc5c4CC(C)(C)C5)C3=O)c2CO)cc(Nc2ccncn2)c1=O", "effect on": "enzyme activity", "action": "inhibitor", "tested at": "1 µM", "quantity": "inhibition", "value": "14%"}
{"Compound": "O=c1[nH]c2ccccc2n1C1CCN(Cc2ccc(-c3[nH]c4cc5ncnc5cc4nc3-c3ccccc3)cc2)CC1", "effect on": "cell-free assay", "tested at": "0.5 µM", "quantity": "remaining signal", "value": "93.8%"}
{"Compound": "Cn1cncc1[C@@](O)(COc1ccc(C#N)cc1-c1ccc(OC(F)(F)F)cc1)c1ccc(C#N)cc1", "effect on": "cell-free assay", "technique": "competition with immobilised ligand", "tested at": "1 µM", "quantity": "remaining binding", "value": "91%"}
{"Compound": "Nc1ncc(-c2nc(N3CCOCC3)nc(N3CCOCC3)n2)c(C(F)F)n1", "effect on": "binding", "technique": "competition with immobilised ligand", "tested at": "10 µM", "quantity": "remaining binding", "value": "92%"}
{"Compound": "N#CC1(c2ccccn2)CCN(Cc2cc(C(=O)O)c(=O)n3ccccc23)CC1", "effect on": "cell-free assay", "technique": "competition with immobilised ligand", "tested at": "1 µM", "quantity": "remaining binding", "value": "75%"}
{"Compound": "COc1cc(Nc2ncc(F)c(Nc3ccc4c(n3)NC(=O)C(C)(C)O4)n2)cc(OC)c1OC", "effect on": "binding", "technique": "competition with immobilised ligand", "tested at": "10 µM", "quantity": "inhibition", "value": "0%"}
{"Compound": "CC(C)(C)c1cc(C=C(C#N)C#N)cc(Br)c1O", "effect on": "enzyme activity", "action": "inhibitor", "tested at": "0.5 µM", "quantity": "remaining activity", "value": "100%"}
{"Compound": "Cn1cc(-c2cc(F)cc(N3CCn4c(cc5c4CCCC5)C3=O)c2CO)cc(Nc2ccc(N3CCN(C4COC4)CC3)cn2)c1=O", "effect on": "enzyme activity", "action": "inhibitor", "tested at": "0.1 µM", "quantity": "inhibition", "value": "2%"}
{"Compound": "COc1ncccc1-c1cnn2ccc(N3CCN(C(=O)OC(C)C)CC3)nc12", "effect on": "binding", "technique": "competition with immobilised ligand", "tested at": "1 µM", "quantity": "remaining binding", "value": "73%"}
{"Compound": "Cc1nn(C)cc1-c1nc2c(N3CCN(Cc4ccc(Cl)cc4)CC3)c(Cl)cnc2[nH]1", "effect on": "binding", "technique": "competition with immobilised ligand", "tested at": "1 µM", "quantity": "remaining binding", "value": "100%"}
